Data from ChEMBL document CHEMBL1134346, “Labeling and evaluation of N-[11C]methylated quinoline-2-carboxamides as potential radioligands for visualization of peripheral benzodiazepine receptors” (J Med Chem, 2001).

What was measured:
[1] = species: Rattus norvegicus; test: Tissue (pituitary) distribution in Albino male CD rats after 30 minutes expressed as percent of injected dose per gram of organ.; assay type: ADME, organism-based, Pituitary gland; conditions: in vivo, 0.5 h
Summary of the method: (§1)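 Male albino CD rats (225-250 g) received the 11C-labelled radioligand in saline by tail-vein injection. Three rats per time point were decapitated under light ether anaesthesia at 5, 15, 30, 60 or 90 min. Blood was collected heparinized and plasma separated by centrifugation. The pituitary was dissected from the brain. Lung, liver (three-lobe pieces) and right deltoid muscle were sampled, washed in cold saline, gamma-counted and weighed. Results are %I.D./g.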

[2] = species: Rattus norvegicus; test: Tissue (lung) distribution in Albino male CD rats after 5 minutes expressed as percent of injected dose per gram of organ.; assay type: ADME, organism-based; conditions: in vivo; summary of the method: as §1
[3] = species: Rattus norvegicus; test: Tissue (plasma) distribution in Albino male CD rats after 5 minutes expressed as percent of injected dose per gram of organ.; assay type: ADME, organism-based; conditions: in vivo; summary of the method: as §1
[4] = species: Rattus norvegicus; test: Tissue (adrenal gland) distribution in Albino male CD rats after 30 minutes expressed as percent of injected dose per gram of organ.; assay type: ADME, organism-based; conditions: in vivo, 0.5 h
Summary of the method: (§2)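 Radioligand given in saline into tail vein of male albino CD rats (225-250 g); 100-200 µCi per animal, 1-2 Ci/µmol at injection depending on radioligand. Three rats per time point were decapitated under light ether anaesthesia. Blood, plasma, brain regions and washed organs were weighed and gamma-counted. Uptake is %I.D./g tissue, mean ± SD.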

[5] = species: Rattus norvegicus; test: Tissue (spleen) distribution in Albino male CD rats after 30 minutes expressed as percent of injected dose per gram of organ.; assay type: ADME, organism-based; conditions: in vivo, 0.5 h; summary of the method: as §1
[6] = species: Rattus norvegicus; test: Tissue (muscle) distribution in Albino male CD rats after 60 minutes expressed as percent of injected dose per gram of organ.; assay type: ADME, organism-based; conditions: in vivo, 1 h; summary of the method: as §1
[7] = species: Rattus norvegicus; test: Tissue (testicle) distribution in Albino male CD rats after 30 minutes expressed as percent of injected dose per gram of organ.; assay type: ADME, organism-based; conditions: in vivo, 0.5 h; summary of the method: as §1
[8] = species: Rattus norvegicus; test: Tissue (heart) concentration of radioactivity at 30 min post-injection into Albino male CD rats with vehicle.; assay type: ADME, organism-based; conditions: in vivo, 0.5 h
Summary of the method: (§3)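 Separate groups of five rats received tail-vein PK 11195 (1.4-1.6 mg; 5 mg/kg) in 30 µL DMSO:EtOH 1:1, or vehicle alone, immediately before iv radioligand (90-170 µCi in saline, 0.9-1 Ci/µmol). Rats were decapitated at 30 min and tissues gamma-counted; values are %I.D./g.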

[9] = species: Rattus norvegicus; test: Tissue (pituitary) distribution in Albino male CD rats after 60 minutes expressed as percent of injected dose per gram of organ.; assay type: ADME, organism-based, Pituitary gland; conditions: in vivo, 1 h; summary of the method: as §1
[10] = species: Rattus norvegicus; test: Tissue (intestine) distribution in Albino male CD rats after 90 minutes expressed as percent of injected dose per gram of organ.; assay type: ADME, organism-based; conditions: in vivo, 1.5 h; summary of the method: as §2
[11] = species: Rattus norvegicus; test: Tissue (adrenal gland) concentration of radioactivity at 30 min post-injection into Albino male CD rats with vehicle.; assay type: ADME, organism-based; conditions: in vivo, 0.5 h; summary of the method: as §3
[12] = species: Rattus norvegicus; test: Tissue (muscle) concentration of radioactivity at 30 min post-injection into Albino male CD rats with vehicle.; assay type: ADME, organism-based; conditions: in vivo, 0.5 h
Summary of the method: (§4)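 Blocking study in male albino CD rats, five per group. Immediately before the 11C radioligand (in saline, i.v. tail vein), rats received 30 µL tail-vein PK 11195 (5 mg/kg; 1.4-1.6 mg) in DMSO:EtOH 1:1, or vehicle. Rats were decapitated at 30 min. Tissues were dissected, washed, gamma-counted and weighed as in the biodistribution study. Results are %I.D./g.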

[13] = target: Translocator protein (Rattus norvegicus) (UniProt P16257); test: Tissue (spleen) concentration of radioactivity at 30 min post-injection into Albino male CD rats after pretreatment with cold PK 11195.; assay type: functional, tissue-based; summary of the method: as §4
[14] = species: Rattus norvegicus; test: Tissue (heart) distribution in Albino male CD rats after 15 minutes expressed as percent of injected dose per gram of organ.; assay type: ADME, organism-based; conditions: in vivo, 0.25 h; summary of the method: as §2
[15] = species: Rattus norvegicus; test: Tissue (muscle) distribution in Albino male CD rats after 5 minutes expressed as percent of injected dose per gram of organ.; assay type: ADME, organism-based; conditions: in vivo; summary of the method: as §1
[16] = species: Rattus norvegicus; test: Tissue (muscle) distribution in Albino male CD rats after 90 minutes expressed as percent of injected dose per gram of organ.; assay type: ADME, organism-based; conditions: in vivo, 1.5 h; summary of the method: as §1
[17] = species: Rattus norvegicus; test: Tissue (liver) distribution in Albino male CD rats after 90 minutes expressed as percent of injected dose per gram of organ.; assay type: ADME, organism-based; conditions: in vivo, 1.5 h; summary of the method: as §1
[18] = species: Rattus norvegicus; test: Tissue (liver) distribution in Albino male CD rats after 60 minutes expressed as percent of injected dose per gram of organ.; assay type: ADME, organism-based; conditions: in vivo, 1 h; summary of the method: as §1
[19] = target: Translocator protein (Rattus norvegicus) (UniProt P16257); test: Tissue (muscle) concentration of radioactivity at 30 min post-injection into Albino male CD rats after pretreatment with cold PK 11195.; assay type: functional; summary of the method: as §4
[20] = species: Rattus norvegicus; test: Tissue (heart) distribution in Albino male CD rats after 90 minutes expressed as percent of injected dose per gram of organ.; assay type: ADME, organism-based; conditions: in vivo, 1.5 h; summary of the method: as §2
[21] = species: Rattus norvegicus; test: Tissue (adrenal gland) distribution in Albino male CD rats after 15 minutes expressed as percent of injected dose per gram of organ.; assay type: ADME, organism-based; conditions: in vivo, 0.25 h; summary of the method: as §2
[22] = species: Rattus norvegicus; test: Tissue (blood) distribution in Albino male CD rats after 5 minutes expressed as percent of injected dose per gram of organ.; assay type: ADME, organism-based; conditions: in vivo; summary of the method: as §2
[23] = species: Rattus norvegicus; test: Tissue (kidney) distribution in Albino male CD rats after 90 minutes expressed as percent of injected dose per gram of organ.; assay type: ADME, organism-based; conditions: in vivo, 1.5 h; summary of the method: as §2
[24] = species: Rattus norvegicus; test: Tissue (lung) concentration of radioactivity at 30 min post-injection into Albino male CD rats with vehicle.; assay type: ADME, organism-based; conditions: in vivo, 0.5 h; summary of the method: as §4
[25] = target: Translocator protein (Rattus norvegicus) (UniProt P16257); test: Tissue (lung) concentration of radioactivity at 30 min post-injection into Albino male CD rats after pretreatment with cold PK 11195.; assay type: functional; summary of the method: as §4
[26] = species: Rattus norvegicus; test: Tissue (lung) distribution in Albino male CD rats after 60 minutes expressed as percent of injected dose per gram of organ.; assay type: ADME, organism-based; conditions: in vivo, 1 h; summary of the method: as §1
[27] = species: Rattus norvegicus; test: Tissue (cortex) distribution in Albino male CD rats after 30 minutes expressed as percent of injected dose per gram of organ.; assay type: ADME, organism-based; conditions: in vivo, 0.5 h; summary of the method: as §2
[28] = target: Translocator protein (Rattus norvegicus) (UniProt P16257); test: Tissue (heart) concentration of radioactivity at 30 min post-injection into Albino male CD rats after pretreatment with cold PK 11195.; assay type: functional; summary of the method: as §3
[29] = species: Rattus norvegicus; test: Tissue (spleen) distribution in Albino male CD rats after 90 minutes expressed as percent of injected dose per gram of organ.; assay type: ADME, organism-based; conditions: in vivo, 1.5 h
[30] = species: Rattus norvegicus; test: Tissue (testicle) distribution in Albino male CD rats after 90 minutes expressed as percent of injected dose per gram of organ.; assay type: ADME, organism-based; conditions: in vivo, 1.5 h
[31] = species: Rattus norvegicus; test: Tissue (intestine) distribution in Albino male CD rats after 5 minutes expressed as percent of injected dose per gram of organ.; assay type: ADME, organism-based; conditions: in vivo; summary of the method: as §2
[32] = species: Rattus norvegicus; test: Tissue (cerebellum) distribution in Albino male CD rats after 15 minutes expressed as percent of injected dose per gram of organ.; assay type: ADME, organism-based; conditions: in vivo, 0.25 h; summary of the method: as §2
[33] = species: Rattus norvegicus; test: Tissue (cerebellum) distribution in Albino male CD rats after 5 minutes expressed as percent of injected dose per gram of organ.; assay type: ADME, organism-based; conditions: in vivo; summary of the method: as §2
[34] = species: Rattus norvegicus; test: Tissue (testicle) distribution in Albino male CD rats after 15 minutes expressed as percent of injected dose per gram of organ.; assay type: ADME, organism-based; conditions: in vivo, 0.25 h; summary of the method: as §1
[35] = target: Translocator protein (Rattus norvegicus) (UniProt P16257); test: Tissue (kidney) concentration of radioactivity at 30 min post-injection into Albino male CD rats after pretreatment with cold PK 11195.; assay type: functional, tissue-based; summary of the method: as §3
[36] = species: Rattus norvegicus; test: Tissue (kidney) concentration of radioactivity at 30 min post-injection into Albino male CD rats with vehicle.; assay type: ADME, organism-based; conditions: in vivo, 0.5 h; summary of the method: as §3
[37] = species: Rattus norvegicus; test: Tissue (plasma) distribution in Albino male CD rats after 30 minutes expressed as percent of injected dose per gram of organ.; assay type: ADME, organism-based; conditions: in vivo, 0.5 h; summary of the method: as §1
[38] = species: Rattus norvegicus; test: Tissue (lung) distribution in Albino male CD rats after 30 minutes expressed as percent of injected dose per gram of organ.; assay type: ADME, organism-based; conditions: in vivo, 0.5 h; summary of the method: as §1
[39] = species: Rattus norvegicus; test: Tissue (spleen) distribution in Albino male CD rats after 5 minutes expressed as percent of injected dose per gram of organ.; assay type: ADME, organism-based; conditions: in vivo; summary of the method: as §1
[40] = species: Rattus norvegicus; test: Tissue (kidney) distribution in Albino male CD rats after 30 minutes expressed as percent of injected dose per gram of organ.; assay type: ADME, organism-based; conditions: in vivo, 0.5 h; summary of the method: as §2

Translocator protein (Rattus norvegicus), sequence (P16257 whole entry, looked up): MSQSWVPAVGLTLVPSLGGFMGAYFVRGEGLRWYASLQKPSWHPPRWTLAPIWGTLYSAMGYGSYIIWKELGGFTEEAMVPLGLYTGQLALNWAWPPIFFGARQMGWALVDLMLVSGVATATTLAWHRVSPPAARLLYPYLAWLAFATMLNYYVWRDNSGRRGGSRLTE

CCC(C)N(C)C(=O)c1nc2ccccc2c(-c2ccccc2)c1C (stereo not given)
I.D./g [1]: 0.24% | I.D./g [2]: 3.09% | I.D./g [3]: 0.12% | I.D./g [4]: 2.54% | I.D./g [5]: 1.25% | I.D./g [6]: 0.12% | I.D./g [7]: 0.08% | I.D./g [8]: 0.77% | I.D./g [9]: 0.25% | I.D./g [10]: 0.37% | I.D./g [11]: 1.6% | I.D./g [12]: 0.09% | I.D./g [13]: < 0.11% | I.D./g [14]: 0.8% | I.D./g [15]: 0.11% | I.D./g [16]: 0.12% | I.D./g [17]: 0.27% | I.D./g [18]: 0.32% | I.D./g [19]: > 0.07% | I.D./g [20]: 1.23% | I.D./g [21]: 1.38% | I.D./g [22]: 0.13% | I.D./g [23]: 0.73% | I.D./g [24]: 0.91% | I.D./g [25]: < 0.14% | I.D./g [26]: 1.33% | I.D./g [27]: 0.07% | I.D./g [28]: < 0.13% | I.D./g [29]: 1.06% | I.D./g [30]: 0.08% | I.D./g [31]: 0.25% | I.D./g [32]: 0.08% | I.D./g [33]: 0.13% | I.D./g [34]: 0.05% | I.D./g [35]: < 0.16% | I.D./g [36]: 0.45% | I.D./g [37]: 0.03% | I.D./g [38]: 2.34% | I.D./g [39]: 0.5% | I.D./g [40]: 0.77%
